Measurements reported in paper PMC4482135 (Organometallics, 2015).
“And” between values parts separate entries of the source, which are not always exact repeats. Identical values can stand only once. Like-named read-outs stand apart in the source and are kept apart here.

Key:
[1] = tested on: HCT116 human colon carcinoma cells; experiment: In vitro growth inhibition; format: cell-based; details: read-out: IC50 values, HCT-116; 24 h drug exposure, 72 h recovery, SRB assay
Outline: (§1)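 Cells seeded at 5000 per well and preincubated 48 h drug-free at 310 K. Media: RPMI-1640 (A2780), DMEM (A549, MCF7) or McCoy's 5A (HCT116), each with 10% FCS. Test compound stocks made in 5% DMSO with saline/medium 1:1, then serially diluted in medium. Exposure 24 h, PBS wash, then 72 h recovery. SRB absorbance read at 470 nm against untreated control. IC50 (50% growth inhibition) from duplicates of triplicates in two independent experiments.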

[2] = tested on: MCF7 human breast carcinoma cells; experiment: In vitro growth inhibition; format: cell-based; details: read-out: IC50 values, MCF-7; 24 h drug exposure, 72 h recovery, SRB assay
Outline: as §1

[3] = tested on: A549 human lung carcinoma cells; experiment: In vitro growth inhibition; format: cell-based; details: read-out: IC50 values, A549; 24 h drug exposure, 72 h recovery, SRB assay
Outline: as §1

[4] = tested on: A2780 human ovarian carcinoma cells; details: read-out: IC50 values, A2780; previously reported complexes; ref [4b]; cited from earlier work
[5] = tested on: A2780 human ovarian carcinoma cells; experiment: In vitro growth inhibition; format: cell-based; details: read-out: IC50 values, A2780; 24 h drug exposure, 72 h recovery, SRB assay
Outline: as §1

[6] = Relative hydrophobicity by RP-HPLC; format: physicochemical; details: C18, H2O/MeCN with 50 mM NaCl; longer tR = more hydrophobic
Outline: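 RP-HPLC on C18 column (150 × 4.6 mm, 5 μm). A = H2O with 50 mM NaCl; B = H2O/MeCN 1:1 with 50 mM NaCl. Gradient starts at 20% B, reaches 100% B at 15 min, holds to 40 min, returns to 20% B by 42 min; run 57 min. Flow 1 mL min–1, detection 254 nm. Samples ca. 100 μM in 10% MeOH/90% H2O with 50 mM NaCl. tR from duplicates of triplicate runs.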

[7] = tested on: A2780 ovarian carcinoma cells; experiment: Cellular-iridium accumulation in A2780 cells by ICP-MS; format: cell-based, human; details: for cellular-Ir accumulation: 24 h exposure at equipotent (IC50) concentrations, no recovery, ICP-MS
Outline: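 A2780 cells, 1.5 × 10^6 per well, preincubated 24 h drug-free at 310 K in humidified 5% CO2. Then 24 h exposure to test complex. Cells trypsinised, counted and pelleted; pellets digested overnight in 73% HNO3 at 353 K, then diluted to 5% HNO3. 193Ir measured by ICP-MS (no-gas mode, duplicate readings, 0–100 ppb calibration). Triplicates in two independent experiments.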

[8] = tested on: 9-ethylguanine (9-EtG); experiment: Binding to nucleobase 9-ethylguanine by 1H NMR
Outline: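 Test complex (ca. 500 μM) and 9-EtG (ca. 500 μM), about 1:1, in 26.7% MeOD-d4/73.3% D2O with 4 mM NaCl, so the complex is mainly the Ir–Cl form. Held at 310 K, pH* 7.4. 1H NMR (600 MHz) recorded 15 min and 24 h after nucleobase addition. Adduct percentage taken from 1H NMR peak integrations.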

[9] = tested on: 9-methyladenine (9-MeA); experiment: Binding to nucleobase 9-methyladenine by 1H NMR; details: co-incubation with equimolar 9-EtG and 9-MeA, 310 K, pH* 7.4
Outline: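 Competition run: test complex (ca. 500 μM) with equimolar 9-EtG and 9-MeA in 26.7% MeOD-d4/73.3% D2O at 310 K, pH* 7.4. 1H NMR (600 MHz) recorded 15 min and 24 h after nucleobase addition. Percentage bound to each nucleobase calculated from 1H NMR peak integrations.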

[10] = Catalytic oxidation of NADH to NAD+ by UV-visible spectroscopy; details: complex 2.5 μM, NADH 69, 103, 146 μM, 310 K, pH 7.5
Outline: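 Test complex fixed at 2.5 μM with NADH at 69, 103 or 146 μM, in 5 mM Na2HPO4/NaH2PO4 buffer pH 7.5 (0.5% MeOH/99.5% H2O), 310 K, 24 h. NADH loss followed by UV–vis at 339 nm (εNADH = 6220 cm–1 M–1). Rate constant k taken from first-order kinetic plots in [NADH].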

[11] = tested on: A2780 human ovarian cancer cells; experiment: Cellular-iridium distribution in A2780 cells; format: cell-based; details: IC50 concentrations

## Cc1c(C)c(C)[c-](C)c1C.Fc1ccc[c-]c1-c1ccccn1.[Cl-].[Ir+3] [Complex 1, [(η^5-Cp*)Ir(2-(2′-fluorophenyl)pyridine)Cl]]
[1]
  IC50: 3.7 ± 0.3 µM
[2]
  IC50: 9.6 ± 0.4 µM
[3]
  IC50: 10.36 ± 0.07 µM

## Cc1c(-c2ccccc2)c(C)[c-](C)c1C.[Cl-].[Ir+3].[c-]1ccccc1-c1ccccn1 (stereo not shown) [Complex 17, [(η^5-Cp^xPh)Ir(2-phenylpyridine)Cl]]
[4]
  IC50: 2.14 ± 0.5 µM

## Cc1c(C)c(C)[c-](C)c1C.Oc1c[c-]c(-c2ccccn2)cc1.[Cl-].[Ir+3] [Complex 11, [(η^5-Cp*)Ir(2-(4′-hydroxyphenyl)pyridine)Cl]]
[5]
  IC50: 47.3 ± 0.1 µM
[1]
  IC50: 29.3 ± 0.8 µM
[2]
  IC50: 28.6 ± 0.9 µM
[3]
  IC50: 56.67 ± 0.04 µM
[6]
  tR by RP-HPLC (relative hydrophobicity): 15.11 min and 15.1 min and 15.11 ± 0.03 min
[7]
  cellular-Ir accumulation: 1.58 ng Ir × 10^6 A2780 cells and 1.6 ng Ir × 10^6 A2780 cells and 1.6 ± 0.1 ng Ir × 10^6 A2780 cells

## Cc1c(C)c(C)[c-](C)c1C.Fc1ccc(-c2[c-]cccc2)nc1.[Cl-].[Ir+3] [Complex 4, [(η^5-Cp*)Ir(2-phenyl-5-fluoropyridine)Cl]]
[8]; 4 mM NaCl (Ir-Cl species), after 15 min
  binding to 9-EtG in the presence of 4 mM NaCl: 100%
[8]; 4 mM NaCl (Ir–Cl species), after 24 h, 310 K
  binding to 9-EtG in the presence of 4 mM NaCl: 100%
[9]
  binding to 9-MeA in the presence of 9-EtG (competitive binding): 5–10%
[10]
  average rate constant k, first-order with respect to [NADH]: 4.03 × 10^–4 min^–1
[6]
  tR by RP-HPLC (relative hydrophobicity): 18.60 ± 0.02 min
[7]
  cellular-Ir accumulation: 11.1 ± 0.1 ng Ir × 10^6 A2780 cells
[11]
  iridium in cell membrane and particulate fractions: 17.9%
  iridium in cytoskeletal fraction: 6.1%
  iridium in cytosol fraction: 69.2%
  iridium in nuclear fraction: 6.7%

## N.N.[Cl][Pt][Cl] [cisplatin, reference compound]
[5]
  IC50: 1.2 ± 0.2 µM
[1]
  IC50: 5.2 ± 0.3 µM
[2]
  IC50: 7 ± 0.1 µM
[3]
  IC50: 3.5 ± 0.2 µM

## Cc1c(C)c(C)[c-](C)c1C.Oc1ccc(-c2[c-]cccc2)nc1.[Cl-].[Ir+3] [Complex 12, [(η^5-Cp*)Ir(2-phenyl-5-hydroxypyridine)Cl]]
[5]
  IC50: 13.3 ± 0.88 µM
[6]
  tR by RP-HPLC (relative hydrophobicity): 17.8 min and 17.8 ± 0.2 min
[7]
  cellular-Ir accumulation: 10.2 ng Ir × 10^6 A2780 cells and 10.2 ± 0.2 ng Ir × 10^6 A2780 cells
[7]; A2780 cells, IC50 concentrations
  fold cellular-iridium accumulation relative to isomer 11: 6 times
